Assay outcomes from PubChem BioAssay.
Shown are actives, neighbours in structure and some others; about 2% of the full set was active somewhere.
NR2E3 ag-1: inhibitors of NR2E3-RetCOR corepressor binding, primary screen, NR2E3 agonist project, biochemical, TR-FRET, GST-NR2E3, biotin-RetCOR; 1536-well; 320,000 tested, 0.12% active; AID 2300, 2010; inhibition of corepressor binding, % at 4.78 µM;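 active means percent inhibition above the cutoff of mean plus 3 SD of all tested compounds, set per screening campaign, cut at about 20% in these data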;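 further: 0% = DMSO wells and 100% = biotin wells as full block of FRET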
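System: GST-tagged NR2E3 plus biotinylated RetCOR corepressor; Amount: 1.35 nM GST-tagged NR2E3 final; Dosing: single nominal compound dose of 4.8 µM; Schedule: 5 h incubation at 4 °C; Technique: TR-FRET with europium anti-GST and streptavidin-D2, 340 nm excitation; Controls: biotin wells as high control, 0.6% DMSO wells as low control.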
NR1D1 modulator: modulators of Rev-erb alpha DNA binding, primary screen, biochemical, FITC-DNA, fluorescence polarization, uHTS; Nuclear receptor subfamily 1 group D member 1 (Homo sapiens), P20393; Rev-erbα–FITC-DNA binding, 90 min; activity, % at 10 µM; 370,000 tested, 0.79% active;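 active means activity above about 14%, limit read from the data; passing the limit was not always enough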;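 further: 0% = DMSO wells with 35 nM protein and 100% = DMSO wells with 750 nM protein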
Target sequence (P20393 whole entry, looked up): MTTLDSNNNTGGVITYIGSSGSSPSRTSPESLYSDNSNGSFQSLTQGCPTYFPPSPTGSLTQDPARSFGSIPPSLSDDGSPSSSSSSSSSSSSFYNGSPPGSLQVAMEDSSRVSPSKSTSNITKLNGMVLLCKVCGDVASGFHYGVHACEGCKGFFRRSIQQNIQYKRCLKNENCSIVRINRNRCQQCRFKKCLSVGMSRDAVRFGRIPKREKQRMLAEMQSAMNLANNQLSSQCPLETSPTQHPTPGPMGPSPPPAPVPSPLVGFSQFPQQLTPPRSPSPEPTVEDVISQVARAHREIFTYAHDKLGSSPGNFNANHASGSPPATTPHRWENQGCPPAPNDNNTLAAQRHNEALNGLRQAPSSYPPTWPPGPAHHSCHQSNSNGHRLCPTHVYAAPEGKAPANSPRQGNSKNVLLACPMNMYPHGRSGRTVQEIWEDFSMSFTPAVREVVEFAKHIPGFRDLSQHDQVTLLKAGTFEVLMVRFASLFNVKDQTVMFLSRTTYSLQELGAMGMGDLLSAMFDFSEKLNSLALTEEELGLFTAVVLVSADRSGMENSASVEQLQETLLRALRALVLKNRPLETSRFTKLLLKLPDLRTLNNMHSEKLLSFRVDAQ
Neddylation inh: inhibitors of cullin neddylation, primary screen, biochemical, TR-FRET, uHTS, NAE and Ubc12; NEDD8-conjugating enzyme Ubc12 (Homo sapiens) + NEDD8-activating enzyme E1 regulatory …; calls only at 25 µM; 360,000 tested, 0.58% active; in the data active means inhibition above about 36%
NR2E3 ag-2: NR2E3 agonists in two-hybrid cells, primary screen, cell-based, luminescence, CHO-S, Gal4-NCOR/VP16-NR2E3 | inhibition of corepressor binding, % at 3.98 µM | AID 602229, 2012 | Photoreceptor-specific nuclear receptor (Homo sapiens), Q9Y5X4 | luciferase | 360,000 tested, 0.35% active;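 active means inhibition above the mean of all tested compounds plus 3 SD, cut at about 70% in these data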;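 further: 0% = DMSO with NR2E3 transfected cells and 100% = cells lacking NR2E3 construct; higher means lower luciferase signal from less NR2E3 corepressor binding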
PG9 Ab binder: binders of HIV-1 gp120 antibody PG9, primary screen, biochemical, TR-FRET | HIV-1 gp120 / PG9 antibody interaction | inhibition, % at 6.7 µM | 360,000 tested, 0.43% active | TR-FRET gp120-PG9 antibody binding; in the data active means inhibition above about 8.5%
An asterisk follows results filed as active; i = inactive; . = no result given; + = active, no number.

SMILES	NR2E3 ag-1	NR1D1 modulator	Neddylation inh	NR2E3 ag-2	PG9 Ab binder
CSc1ccc(CN(C)C(=O)c2cccc(S(=O)(=O)N3CCN(Cc4ccccc4)CC3)c2)cc1	2.0	12.5	i	70.5*	1.1
O=C(CSc1nnc(-c2cnccn2)n1-c1ccccc1)Nc1ccc2c(c1)OCCO2	.	-2.8	.	.	.
CN1CCN(CCNC(=O)c2ccc3nc(-c4ccc(F)cc4)c(-c4ccc(F)cc4)nc3c2)CC1	2.0	0.1	+	-20.6	-2.7
Cc1[nH]c2ccccc2c1/C=N/Nc1nc2ccccc2[nH]1	-6.1	3.0	+	-6.8	-9.6
S=c1[nH]nc(-c2cc(-c3ccccc3)n[nH]2)n1/N=C/c1ccc(Br)s1	1.6	-2.8	+	26.6	0.3
Cc1ccc(CN2C(=O)C(CC(C)C)Nc3ncnc(N4CCCCC4)c32)cc1 (centres undefined)	.	0.1	i	10.6	-0.7
O=C(c1ccc(C(F)(F)F)cc1)N1CCN(c2ccc(N3CCOCC3)nn2)CC1	-0.7	-0.8	+	-19.5	-0.8
Nc1ncnc2oc(-c3ccco3)c(-c3ccco3)c12	12.0	-18.6	+	10.5	1.9
COc1ccc(OC)c(S(=O)(=O)N2CCCC(C(=O)Nc3c(C)n(C)n(-c4ccccc4)c3=O)C2)c1 (centres undefined)	.	-4.1	.	.	.
C/C(=N\OCC(=O)N/N=C/c1ccc(C)cc1O)c1cccs1	-0.1	.	+	-0.8	1.1
CN1CCN(c2ccc(-c3ccc4ccccc4n3)cc2)CC1	.	-0.8	.	86.8*	1.2
CC1CCC2(CCC(=O)N2C[C@@H](O)c2ccccc2)CC1 (some centres undefined)	.	-5.6	.	.	.
CC(C)c1ccc(-c2c(C#N)c(N)nc3c2CCCCC3)cc1	2.6	2.2	i	-16.6	2.0
C[C@@H]1ON(C)[C@H]2C[C@H]3c4[nH]c5c(-c6ccccc6)cccc5c4CCN3C[C@@H]12	.	-4.4	.	.	-1.3
Cc1cc(C)n2nc(SCC(=O)c3ccccc3)nc2n1	3.5	0.6	i	-13.1	-1.4
CCN=C1S/C(=C\c2ccc(-c3cccc(C(=O)O)c3)o2)C(=O)N1CC	-1.3	.	+	-140.4	.
O=C(CSc1nc(-c2ccccc2)nc2ccccc12)Nc1nccs1	-21.4	7.9	i	-9.8	28.8*
C=CCN(Cc1ccc2c(c1)OCO2)C(C#CC1CC1)C(C)C (centres undefined)	.	3.3	.	.	.
COc1ccc(-c2cc(C(=O)N3CCN(c4ncccn4)CC3)c3ccccc3n2)cc1OC	3.9	-2.5	+	8.2	0.6
O=C(N/N=C/c1ccccc1O)C1CC(=O)N(c2ccc(Cl)cc2)C1 (centres undefined)	-2.4	1.3	+	-36.8	-1.4
CC(C)Oc1ccc(S(=O)(=O)N2CCOCC2)cc1NC(=O)CC1CC2CCC1C2 (centres undefined)	.	1.1	i	0.7	-2.4
O=C(OCc1ccc(Br)cc1)c1cc([N+](=O)[O-])ccc1N1CCOCC1	.	2.7	i	-36.9	-2.4
COc1cc2c3nnc(-c4ccc(F)cc4)c-3cn(Cc3ccc(C)cc3)c2cc1OC	1.6	16.8	+	-3.5	0.8
COCCCn1c(C(=O)N2CCOCC2)cc2c(=O)n3cccc(C)c3nc21	3.0	-1.7	.	-6.6	0.4
CN1CCN(CCCN2c3ccccc3Sc3ccc(Cl)cc32)CC1	-6.4	-2.1	i	2.4	-2.5
SMILES	NR2E3 ag-1	NR1D1 modulator	Neddylation inh	NR2E3 ag-2	PG9 Ab binder
Cc1ccc2nc(SCC(=O)Nc3ccc4c(c3)CCC4)[nH]c2c1	0.4	-4.5	i	2.3	0.2
COc1ccc(/C=N/NC(=O)c2nc(-c3ccccc3)n(-c3ccccc3)n2)c(O)c1	-1.8	0.7	+	20.4	-0.8
COc1ccc(C2/C=C\CN(C(=O)Nc3ccc(C(F)(F)F)cc3)CC(=O)N2Cc2ccc(F)cc2)cc1 (centres undefined)	-3.5	.	i	82.3*	.
C=CCNC(=S)N/N=C/c1ccc(N(CC)Cc2ccccc2)cc1	-1.9	1.6	+	-18.1	-1.1
O=C(CSc1nnc(C2CC2)n1C1CC1)N1CCN(c2ccc(O)cc2)CC1	.	-15.2	i	-9.0	-0.9
Cc1ccc(CCNC(=O)c2ccc3nc4ccc(Cl)cc4c(=O)n3c2)cc1	2.1	0.6	i	17.0	0.2
COCCOC(=O)c1c(C)oc2ccc(OCc3cc(C(=O)OC)oc3C)cc12	1.2	-0.2	i	15.2	-0.8
O=S1(=O)CC2c3ccc(F)cc3CN2CN1CCc1ccccc1 (centres undefined)	.	2.6	.	.	.
O=C(NCc1ccco1)c1cccn2c(=O)c3sccc3nc12	-1.6	6.3	+	-16.4	1.3
CCOC(=O)N1C(=O)C[C@](Sc2ccc(OC)cc2)(C(=O)N(C)C)[C@H]1c1ccc(OC)cc1	.	9.5	.	.	.
Nc1ccc2c(S(=O)(=O)O)cccc2c1S(=O)(=O)O	.	0.0	+	-24.9	-0.1
CCCCCCOc1ccc(/C=N/NC(=O)C2CC2)cc1	.	-4.7	i	-6.7	0.2
COC(=O)c1ccc2c(=O)n(CCCCCC(=O)O)c(=O)[nH]c2c1	-4.4	-3.5	+	9.9	-0.7
O=c1c2ccccc2[nH]c2ccc(O)cc12	-6.0	-2.5	+	-17.7	-3.9
CCC(CC)NC(=O)COc1ccc(OC)cc1C=O	4.3	-0.9	+	-1.3	-1.7
CCc1ccc2oc(-c3ccc(OC)cc3)cc(=Nc3c(C)n(C)n(-c4ccccc4)c3=O)c2c1	0.8	-6.8	+	-85.5	-1.3
COC(=O)c1[nH]c2cccc(OC)c2c1NC(=O)CN1CCN(c2cccc(OC)c2)C(C)C1 (centres undefined)	1.9	-1.7	+	-9.5	0.6
CCc1ccc2c(c1)NC(=O)C2(C)Cc1ccccc1Cl (centres undefined)	.	-2.0	i	8.3	0.8
Cc1ccc(C(=O)N/C(=C\c2cccs2)c2nc3ccccc3[nH]2)cc1	-1.3	4.7	+	14.3	-6.2
COC(=O)C1=C(C)N(Cc2ccc(C(F)(F)F)cc2)C(=NCc2cccc(C(F)(F)F)c2)NC1c1ccccc1C(F)(F)F (centres undefined)	.	-0.6	.	.	-0.2
Oc1c(C(Nc2cccc(C(F)(F)F)c2)c2cccnc2)ccc2cccnc12 (centres undefined)	0.2	1.5	+	-14.8	-3.0
COc1ccc(/C=N/NC(=O)Cc2ccc(Cl)cc2)cc1OC	3.0	2.0	i	13.2	-0.3
Cc1ccc(O)c(CNc2cnc3ccccc3c2)c1	-4.3	9.2	+	-22.8	-0.2
O=c1c(-c2ccccc2)c(O)c2cccc3c2n1CCC3	1.0	-1.5	+	0.7	-1.1
